From ChEMBL document CHEMBL2010774, “Cytotoxic apigenin derivatives from Chrysopogon aciculatis” (J Nat Prod, 2012)

Key:
Format in all cases: functional, cell-based
[1] = tested on: CCRF-CEM; assay: Cytotoxicity against human CEM cells after 48 hrs by alamar blue assay
Procedure, shortened: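 CEM, a human leukemia cell line.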

[2] = tested on: MCF7; assay: Cytotoxicity against human MCF7 cells after 48 hrs by alamar blue assay; details: MCF7, 48 h
Procedure, shortened: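 MCF-7, a human breast cancer cell line.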

[3] = tested on: NCI-H460; assay: Cytotoxicity against human NCI-H460 cells after 48 hrs by alamar blue assay; details: NCI-H460, 48 h
Procedure, shortened: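 H460, a human lung cancer cell line.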

[4] = tested on: HT-29; assay: Cytotoxicity against human HT-29 cells after 48 hrs by alamar blue assay; details: HT-29, 48 h
Procedure, shortened: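 HT-29, a human colon cancer cell line.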

| Compound | IC50 [1] [µM] | IC50 [2] [µM] | IC50 [3] [µM] | IC50 [4] [µM] |
| --- | --- | --- | --- | --- |
| C[C@H]1O[C@@H](c2c(O)cc(O)c3c(=O)cc(-c4ccc(O)cc4)oc23)C[C@H](O)[C@@H]1O | 4.42 | 6.35 | 18.2 | 25.3 |
| C[C@H]1O[C@@H](c2c(O)cc(O)c3c(=O)cc(-c4ccc(O)cc4)oc23)C[C@H](O)[C@H]1O | 2.58 | 75 | 12 | 10 |
| COc1cc(O)c2c(=O)cc(-c3ccc(O[C@@H]4O[C@H](CO)[C@@H](O)[C@H](O)[C@H]4O)cc3)oc2c1[C@H]1C[C@H](O)[C@H](O)[C@@H](C)O1 | > 100 | > 100 | > 100 | > 100 |
| COc1cc(O)c2c(=O)cc(-c3ccc(O)cc3)oc2c1[C@H]1CC(=O)[C@H](O)[C@@H](C)O1 [ACICULATINONE] | 13.3 | 18.4 | 18.1 | 11.6 |
| COc1cc(O)c2c(=O)cc(-c3ccc(O)cc3)oc2c1[C@H]1C[C@H](O)[C@H](O)[C@@H](C)O1 [ACICULATIN] | 2.65 | 3.16 | 46.9 | 26 |
| COc1cccc2c1C(=O)c1c(O)c3c(c(O)c1C2=O)C[C@@](O)(C(=O)CO)C[C@@H]3O[C@H]1C[C@H](N)[C@H](O)[C@H](C)O1 [DOXORUBICIN] | – | 2.5 | – | 6.04 |
